The nature of data set [1]: Downregulation of NF-kappaB expression in human Detroit 573 cells at by RT-PCR analysis. In kind it is ADME, cell-based. In outline: (§1)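 Total RNA was Trizol-extracted from control and treated cells (ZR-75-1 or Detroit 573; 10% heat-inactivated FCS, 37 °C, 5% CO2). 200 ng was taken through one-step RT-PCR: 30 min at 50 °C, 2 min at 95 °C, then 25 cycles with gene-specific annealing and extension. Products were run on 1.0% agarose, normalised to β-actin and quantified by densitometry. Three independent experiments, Student's t test.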

For data set [2], the species on record is Mus musculus. The experiment in a line: Immunostimulation activity in BALB/c mouse assessed as influx of peritoneal macrophages measured 1 to 3 days post compound injection. In kind it is functional, organism-based.
The test system of data set [3] is Mus musculus. Kind of data set: Immunostimulation activity in BALB/c mouse assessed as production of […] in peripheral blood at 100 ug, ip by EIA. In kind it is functional, organism-based. In outline:
(§2)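 BALB/c mice received 100 μg oligosaccharide i.p., or PBS. Mice were sacrificed at intervals and serum was stored at −80 °C for ≤1 week. IL-1β and TNF-α were measured by ELISA at 450 nm with 570 nm correction, against a standard curve run with each assay (linear regression). Mean of three experiments ± SD.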

The species named for data set [4] is Mus musculus. The experiment in a line: Immunostimulation activity in BALB/c mouse assessed as stimulation of […] neutrophils measured […] in presence of polymyxin B. In kind it is functional, organism-based. In outline: (§3)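 This is the HEMA-particle phagocytosis assay repeated with 10 μg/mL polymyxin B added to the samples. Peritoneal cells (1 × 10^7, RPMI-1640 with 5% FCS) and heparinised orbital-plexus blood were taken from mice injected with oligosaccharides 1 or 4 days before. Cells were Giemsa-stained, and those carrying ≥3 particles were scored positive.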

Data set [5] has as its system ZR-75-1. The experiment in a line: Upregulation of NF-kappaB expression in human ZR-75-1 cells at by RT-PCR analysis. In kind it is functional, cell-based. In outline:
as §1

The species named for data set [6] is Mus musculus. The experiment in a line: Immunostimulation activity in BALB/c mouse assessed as stimulation of peritoneal macrophages measured […] in presence of polymyxin B. In kind it is functional, organism-based. An outline of the steps:
as §3

For data set [7], the species on record is Mus musculus. The experiment in a line: Immunostimulation activity in BALB/c mouse assessed as stimulation of […] neutrophils measured […] post compound injection. In kind it is functional, organism-based. An outline of the steps: (§4)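 Mice were injected with oligosaccharides 1 or 4 days before. Peritoneal macrophages (1 × 10^7, in RPMI-1640 with 5% FCS) were incubated with HEMA particles, Giemsa-stained and differentially counted; cells with ≥3 particles were scored positive. Peripheral blood was scored the same way, using one heparinised drop from the orbital plexus. Mean of three experiments ± SD.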

For data set [8], the species on record is Mus musculus. The experiment in a line: Immunostimulation activity in BALB/c mouse assessed as production of IL-2 in splenocytes measured 1 to 3 days post compound injection. In kind it is functional, organism-based. In outline: (§5)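 Purified spleen cells (2 × 10^6/mL in RPMI 1640 with 5% FCS) were cultured for 72 h at 37 °C, 5% CO2; 1 μg Concanavalin A was added to positive-control wells. Supernatants were filtered at 0.45 μm and IL-2 was measured by mouse IL-2 ELISA kit. Mean of three experiments ± SD; PBS-injected mice served as controls.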

Data set [9] in a line: Upregulation of PKC expression in human Detroit 573 cells at by RT-PCR analysis. In kind it is ADME, cell-based. In outline:
as §1

In data set [10] the test system is Mus musculus. The experiment in a line: Immunostimulation activity in BALB/c mouse assessed as production of IL-2 in conA-stimulated splenocytes at 100 ug, ip by EIA. In kind it is functional, organism-based. In outline:
as §5

A short description of data set [11]: Downregulation of CDC25 expression in human Detroit 573 cells at by RT-PCR analysis. In kind it is ADME, cell-based. An outline of the steps:
as §1

The subject of data set [12] is ZR-75-1. The experiment in a line: Upregulation of PKC expression in human ZR-75-1 cells at by RT-PCR analysis. In kind it is functional, cell-based. An outline of the steps:
as §1

For data set [13], the species on record is Mus musculus. Kind of data set: Immunostimulation activity in BALB/c mouse assessed as stimulation of peritoneal macrophages measured […] post compound injection. In kind it is functional, organism-based. An outline of the steps: as §4
Data set [14] is filed under the species Mus musculus. Kind of data set: Immunostimulation activity in BALB/c mouse assessed as stimulation of monocytes measured […] post compound injection in presence of polymyxin B. In kind it is functional, organism-based. In outline: as §3
For data set [15], the system named is ZR-75-1. Kind of data set: Effect on CDC25 expression in human ZR-75-1 cells at by RT-PCR analysis. In kind it is functional, cell-based. An outline of the steps:
as §1

Data set [16] deals with Mus musculus. The experiment in a line: Immunostimulation activity in BALB/c mouse assessed as production of TNF-alpha in peripheral blood at 100 ug, ip by EIA. In kind it is functional, organism-based. An outline of the steps: as §2
Data set [17] is filed under the species Mus musculus. The experiment in a line: Immunostimulation activity in BALB/c mouse assessed as stimulation of monocytes measured […] post compound injection. In kind it is functional, organism-based. An outline of the steps: as §4
Data set [18] in a line: Upregulation of CDC42 expression in human Detroit 573 cells at by RT-PCR analysis. In kind it is ADME, cell-based. An outline of the steps: as §1
Data set [19] deals with ZR-75-1. Kind of data set: Downregulation of CDC42 expression in human ZR-75-1 cells at by RT-PCR analysis. In kind it is functional, cell-based. An outline of the steps:
as §1

SMILES strings stand for the structures. Activity calls are given as the source filed them. No cut-off for these calls is given here.

In the case of `OC[C@H]1O[C@@H](O[C@@H]2[C@@H](O)[C@H](S[C@@H]3[C@@H](O)[C@H](O)O[C@H](CO)[C@H]3O)O[C@H](CO)[C@H]2O)[C@H](O)[C@@H](O)[C@@H]1O`, the Activity entry in data set [1] is listed as “Non-toxic”; in data set [9] it was “Toxic”; in data set [11], “Non-toxic”. For the same molecule, the result in the data set listed under Mus musculus [2], in the data set on Mus musculus [3], in the data set filed under Mus musculus [4], in the data set with ZR-75-1 [5], in the data set filed under Mus musculus [6] and in the data set listed under Mus musculus [7] was Active. Also, the outcome in the data set filed under Mus musculus [8], in the data set with Mus musculus [10], in the data set on ZR-75-1 [12], in the data set listed under Mus musculus [13], in the data set filed under Mus musculus [14] and with Mus musculus [16] was Active. Also, the outcome in the data set filed under Mus musculus [17] was Active. In addition, the outcome with ZR-75-1 [15] was inactive.
As to `OC[C@H]1O[C@@H](S[C@@H]2[C@@H](O)[C@H](S[C@H]3[C@H](O)[C@@H](CO)OC(O)[C@@H]3O)O[C@H](CO)[C@H]2O)[C@H](O)[C@@H](O)[C@@H]1O` (stereo partly specified), the outcome in the data set filed under Mus musculus [2], in the data set filed under Mus musculus [4], in the data set listed under Mus musculus [6], in the data set listed under Mus musculus [7], with ZR-75-1 [12] and in the data set listed under Mus musculus [13] was Active. For the same molecule, the result in the data set filed under Mus musculus [14] and in the data set listed under Mus musculus [17] was Active. Also, the Activity result was “Toxic” in data set [9], “Non-toxic” in [11] and “Non-toxic” in [18]. In addition, the outcome in the data set on ZR-75-1 [15] was inactive.
For the molecule `OC[C@H]1O[C@@H](O[C@@H]2[C@@H](O)[C@H](O[C@@H]3[C@@H](O)[C@H](S[C@H]4[C@H](O)[C@@H](CO)OC(O)[C@@H]4O)O[C@H](CO)[C@H]3O)O[C@H](CO)[C@H]2O)[C@H](O)[C@@H](O)[C@@H]1O` (stereo partly specified), the values for the Activity result in data set [1], in data set [9] and in [11] were “Non-toxic”, “Toxic” and “Non-toxic”, respectively. Besides, the outcome in the data set filed under Mus musculus [2], in the data set on Mus musculus [3], in the data set listed under Mus musculus [4], in the data set listed under Mus musculus [6], in the data set listed under Mus musculus [7] and in the data set filed under Mus musculus [8] was Active. Moreover, the outcome in the data set with Mus musculus [10], in the data set with ZR-75-1 [19], in the data set on ZR-75-1 [12], in the data set listed under Mus musculus [13], in the data set listed under Mus musculus [14] and with Mus musculus [16] was Active. Besides, in the data set listed under Mus musculus [17], the result was Active. The outcome in the data set on ZR-75-1 [15] was inactive.
In the case of `OC[C@H]1O[C@@H](O[C@@H]2[C@@H](O)[C@H](S[C@@H]3[C@@H](O)[C@H](S[C@H]4[C@H](O)[C@@H](CO)OC(O)[C@@H]4O)O[C@H](CO)[C@H]3O)O[C@H](CO)[C@H]2O)[C@H](O)[C@@H](O)[C@@H]1O` (stereo partly specified), the Activity entry in data set [1] is “Toxic”; in data set [9] it was “Toxic”; in data set [18] it was “Non-toxic”. Also, the result in the data set listed under Mus musculus [2], in the data set on Mus musculus [3], in the data set listed under Mus musculus [4], in the data set filed under Mus musculus [6], in the data set listed under Mus musculus [7] and in the data set filed under Mus musculus [8] was Active. The result in the data set with Mus musculus [10], in the data set on ZR-75-1 [12], in the data set listed under Mus musculus [13], in the data set listed under Mus musculus [14], in the data set on Mus musculus [16] and in the data set listed under Mus musculus [17] was Active.
